Assay results collected from several papers.
RPS6KA3: Ribosomal protein S6 kinase alpha-3 (RPS6KA3, Homo sapiens, UniProt P51812)
RPS6KA3 C-terminal kinase domain: Ribosomal protein S6 kinase alpha-3, C-terminal kinase domain (RPS6KA3, Homo sapiens, UniProt P51812)
RPS6KA3 N-terminal kinase domain: Ribosomal protein S6 kinase alpha-3, N-terminal kinase domain (RPS6KA3, Homo sapiens, UniProt P51812)

| SMILES | target | assay | setting | quantity | result |
| --- | --- | --- | --- | --- | --- |
| Cn1cncc1C1=CN(c2ncnc3[nH]cnc23)CCS1 | RPS6KA3 | enzyme activity, inhibitor, radiometric | 2 µM | inhibition | 66% |
| F[C@@H]1CCN(c2nccc(-c3cnn4ncccc34)n2)C1 | RPS6KA3 C-terminal kinase domain | binding, competition with immobilised ligand | 1 µM | remaining binding | 100% |
| O=C(NC[C@@H]1[C@H]2CN(C(=O)OCc3cc(C(F)(F)F)cc(C(F)(F)F)c3)C[C@@H]12)c1ccc2[nH]nnc2c1 | RPS6KA3 N-terminal kinase domain | cell-free assay, competition with immobilised ligand | 1 µM | remaining binding | 94% |
| CC1CCCN1c1nccc(-c2cnn3ncccc23)n1 (stereo not drawn) | RPS6KA3 C-terminal kinase domain | binding, competition with immobilised ligand | 1 µM | remaining binding | 100% |
| CNC(=O)c1cc(Oc2ccc(NC(=O)Nc3ccc(Cl)c(C(F)(F)F)c3)cc2)ccn1 | RPS6KA3 | enzyme activity, inhibitor | 0.3 µM | inhibition | 22% |
| CCN(CC)CCNC(=O)c1c(C)[nH]c(/C=C2\C(=O)Nc3ccc(F)cc32)c1C | RPS6KA3 | cell-free assay | 0.5 µM | remaining signal | 35.5% |
| O=C(Nc1cnn(-c2csc(C(=O)NC3COC3)c2)c1)Nc1ccccc1Cl | RPS6KA3 | enzyme activity, inhibitor | 5 µM | remaining activity | 101% |
| N#CCCc1ccc2c(c1)-c1[nH]c3ccc([N+](=O)[O-])cc3c1CC(=O)N2 | RPS6KA3 | cell-free assay | 0.5 µM | remaining signal | 28.6% |
| Cc1ccc(C(=O)Nc2ccc(CN3CCN(C)CC3)c(C(F)(F)F)c2)cc1C#Cc1cnc2cccnn12 | RPS6KA3 | enzyme activity, inhibitor | 23.5 nM | remaining activity | 93% |
| Oc1cccc(-c2nc(N3CCOCC3)c3oc4ncccc4c3n2)c1 | RPS6KA3 | enzyme activity, inhibitor | 10 µM | remaining activity | 96% |
| CN(CCCC(F)(F)F)c1nccc(-c2cnn3ncccc23)n1 | RPS6KA3 N-terminal kinase domain | binding, competition with immobilised ligand | 1 µM | remaining binding | 100% |
| Nc1nc(NC2CCCCC2)sc1C(=O)c1ccccc1 | RPS6KA3 | enzyme activity, inhibitor | 10 µM | remaining activity | 85% |
| COc1ccc2c(c1)O[C@H](c1ccc(OC)c(OC)c1)C[C@@H]2NC(=O)C1(c2ccc3c(c2)OC(F)(F)O3)CC1 | RPS6KA3 C-terminal kinase domain | cell-free assay, competition with immobilised ligand | 1 µM | remaining binding | 93% |
| CNc1cccc2cc(C(=O)Nc3ccc(C(=O)O)cc3)c(=O)[nH]c12 | RPS6KA3 | enzyme activity, inhibitor | 10 µM | inhibition | 2.2% |
| COc1cc2ncnc(Nc3ccc(F)c(Cl)c3)c2cc1OCCCN1CCOCC1 | RPS6KA3 | cell-free assay | 0.5 µM | remaining signal | 100% |
| CC/C(=N\NC(=O)C(C)Nc1ccccc1)c1ccc(O)c(C)c1O (stereo not drawn) | RPS6KA3 | enzyme activity, inhibitor | 0.1 µM | inhibition | 45.7% |
| CC(C)(C)c1nc2c(s1)c1nc(N)ncc1c1ccc(NS(=O)(=O)c3c(F)cccc3F)c(F)c12 | RPS6KA3 | enzyme activity, inhibitor, radiometric | 1 µM | remaining activity | 90% |
| CN(C)C1CCN(CC#Cc2nn(C3CCCC3)c3nc(NCc4ccccc4)ncc23)C1 (stereo not drawn) | RPS6KA3 | enzyme activity, inhibitor, FRET | 0.1 µM | inhibition | 5% |
| COc1cc2ncnc(Nc3ccc(Oc4ccccc4)cc3C)c2cc1OC | RPS6KA3 | enzyme activity, inhibitor | 1 µM | inhibition | -8% |
| CCCCNc1ncc2c(-c3ccc(F)cc3)nn(C[C@H]3CC[C@H](N)CC3)c2n1 | RPS6KA3 N-terminal kinase domain | target engagement in cells, inhibitor, chemoproteomics | 20 mM | inhibition | 32.6% |
| C[C@H](NC(=O)c1cnc2n1[C@](C)(Cc1ccc(C#N)cc1)C(=O)N2c1cc(Cl)c(F)c(Cl)c1)C(=O)NC1(c2ccccn2)CC1 | RPS6KA3 C-terminal kinase domain | cell-free assay, competition with immobilised ligand | 1 µM | remaining binding | 100% |

| SMILES | target | assay | setting | quantity | result |
| --- | --- | --- | --- | --- | --- |
| FC(F)(F)Oc1cccc(-c2cnc3ccc(-c4ccncc4)nn23)c1 | RPS6KA3 | enzyme activity, inhibitor, radiometric | 1 µM | activity vs control | 105% |
| COc1cc(Nc2c(C#N)cnc3cc(OCCCN4CCN(C)CC4)c(OC)cc23)c(Cl)cc1Cl | RPS6KA3 | cell-free assay | 0.5 µM | remaining signal | 80.1% |
| CC1=C(C#N)[C@@H](c2ccc3[nH]nc(C)c3c2)C(C#N)=C(c2ccc(Cl)cc2)N1 | RPS6KA3 C-terminal kinase domain | cell-free assay, competition with immobilised ligand | 1 µM | remaining binding | 86.2% |
| O=C(Nc1cnn(-c2csc(C(=O)NC3COC3)c2)c1)Nc1c(F)cccc1Cl | RPS6KA3 | enzyme activity, inhibitor | 5 µM | remaining activity | 79.9% |
| Cc1ccc(NC(=O)c2ccc(C)c(C(F)(F)F)c2)cc1C#Cc1nn(C2CCC(O)CC2)c2ncnc(N)c12 (stereo not drawn) | RPS6KA3 | cell-free assay | 10 µM | remaining signal | 44% |
| CCCOc1ccc([C@H]2[C@H](C(=O)O)[C@@H](c3ccc4c(c3)OCO4)CN2CC(=O)Nc2c(CC)cccc2CC)cc1 | RPS6KA3 C-terminal kinase domain | cell-free assay, competition with immobilised ligand | 1 µM | remaining binding | 73% |
| Cc1ccc(Nc2nccc(N(C)c3ccc4c(C)n(C)nc4c3)n2)cc1S(N)(=O)=O | RPS6KA3 | enzyme activity, inhibitor | 0.3 µM | inhibition | 31% |
| O=C(NCc1ncc(C(F)(F)F)cc1Cl)c1ccc2c(c1)C1(CCS(=O)(=O)CC1)[C@@H](C1CC1)N2S(=O)(=O)c1ccc(F)cc1 | RPS6KA3 C-terminal kinase domain | cell-free assay, competition with immobilised ligand | 1 µM | remaining binding | 82% |
| CC(C)(C)C(=O)c1sc(NC2CCCCC2)nc1N | RPS6KA3 | enzyme activity, inhibitor | 10 µM | remaining activity | 104% |
| c1cnn2ncc(-c3ccnc(N4CCC45COC5)n3)c2c1 | RPS6KA3 C-terminal kinase domain | binding, competition with immobilised ligand | 1 µM | remaining binding | 100% |
| CC(C)(O)[C@H]1CC[C@H](Nc2ccc3ncc(-c4cccc(C(F)(F)F)c4)n3n2)CC1 | RPS6KA3 | enzyme activity, inhibitor | 1 µM | remaining activity | 90.6% |
| COc1cccc2c(NCc3ccccc3)nc(-n3c(N)nc4ccccc43)nc12 | RPS6KA3 N-terminal kinase domain | target engagement in cells, inhibitor, chemoproteomics | 20 mM | inhibition | 34.2% |
| C[C@@H]1CCN(c2nccc(-c3cnn4ncccc34)n2)C1 | RPS6KA3 N-terminal kinase domain | binding, competition with immobilised ligand | 1 µM | remaining binding | 74% |
| Cc1ccc(C(=O)NCc2ccsc2)cc1C#Cc1cn(C(C)C)c2ncnc(N)c12 | RPS6KA3 | enzyme activity, inhibitor | 1 µM | activity vs control | 92% |
| Nc1ncnc2occ(-c3ccc(NC(=O)Nc4cc(C(F)(F)F)ccc4F)cc3)c12 | RPS6KA3 N-terminal kinase domain | cell-free assay, inhibitor | 20 µM | remaining signal | 0.4% |
| CNCc1ccccc1-c1csc([C@H](C)Nc2nc(C)nc3cc(OC)c(OC)cc23)c1 | RPS6KA3 C-terminal kinase domain | cell-free assay, competition with immobilised ligand | 1 µM | remaining binding | 78% |
| COc1cc(Nc2cnc(C#N)c(O[C@H](C)CN(C)C)n2)ncc1-c1cnn(C)c1 | RPS6KA3 | enzyme activity, inhibitor, radiometric | 1 µM | remaining activity | 9% |
| CN(c1nccc(-c2cnn3ncccc23)n1)C1CC1 | RPS6KA3 C-terminal kinase domain | binding, competition with immobilised ligand | 1 µM | remaining binding | 100% |
| CN(C)C(=O)Cn1cc(-c2nc([C@@](C)(c3ccc(-c4cnc(N)nc4)cc3)C3CC3)no2)cn1 | RPS6KA3 N-terminal kinase domain | cell-free assay, competition with immobilised ligand | 1 µM | remaining binding | 83% |
| N[C@@H]1CCN(c2nccc(-c3cnn4ncccc34)n2)C1 | RPS6KA3 N-terminal kinase domain | binding, competition with immobilised ligand | 1 µM | remaining binding | 100% |
| Cc1cnc(NC2CCOCC2)nc1-n1cnc(C(=O)NC(CN)c2cc(F)cc(Cl)c2)c1 (stereo not drawn) | RPS6KA3 | enzyme activity, inhibitor, radiometric | 1 µM | remaining activity | 21% |
